Laboratory results as given in ChEMBL document CHEMBL5356993, “Novel pyrazolo[3,4-d]pyrimidine derivatives: design, synthesis, anticancer evaluation, VEGFR-2 inhibition, and antiangiogenic activity” (RSC Med Chem, 2023).

Tests used:
Assay type in all cases: functional
Conditions in all cases: read-out: GI
OVCAR-5 = assay: Antiproliferative activity against human OVCAR-5 cells assessed as cell growth inhibition at 10 uM incubated for 48 hrs by SRB assay relative to control
Summary of the method: (§1)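 Cells plated in 96-well plates at […] cells/well and preincubated 24 h at 37 °C, 5% CO2. Time-zero plates were TCA-fixed. Compound was diluted in medium with 50 µg/mL gentamicin and cells exposed for 48 h. Adherent cells fixed with 10% final TCA; suspension cells with 16% final TCA. Plates stained with 0.4% SRB in 1% acetic acid, dye solubilized in 10 mM Trizma, absorbance read at 515 nm. Percent growth calculated against time-zero and control.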

NCI-H322M = assay: Antiproliferative activity against human NCI-H322M cells assessed as cell growth inhibition at 10 uM incubated for 48 hrs by SRB assay relative to control
NCI-H460 = assay: Antiproliferative activity against human NCI-H460 cells assessed as cell growth inhibition at 10 uM incubated for 48 hrs by SRB assay relative to control
COLO 205 = assay: Antiproliferative activity against human COLO 205 cells assessed as cell growth inhibition at 10 uM incubated for 48 hrs by SRB assay relative to control
SW-620 = assay: Antiproliferative activity against human SW620 cells assessed as cell growth inhibition at 10 uM incubated for 48 hrs by SRB assay relative to control
Summary of the method: (§2)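 Cells pre-incubated 24 h at 37°C, 5% CO2, then exposed to compound (DMSO stock diluted in medium with 50 µg/mL gentamicin) for 48 h. Adherent cells fixed with cold TCA (final 10%, 60 min, 4°C); suspension cells fixed with 16% TCA final. Stained with 0.4% SRB in 1% acetic acid for 10 min, dye solubilized in 10 mM Trizma base, absorbance read at 515 nm. Growth calculated against time-zero and untreated control plates.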

M14 = assay: Antiproliferative activity against human M14 cells assessed as cell growth inhibition at 10 uM incubated for 48 hrs by SRB assay relative to control; summary of the method: as §1
SK-MEL-2 = assay: Antiproliferative activity against human SK-MEL-2 cells assessed as cell growth inhibition at 10 uM incubated for 48 hrs by SRB assay relative to control; summary of the method: as §1
SK-MEL-5 = assay: Antiproliferative activity against human SK-MEL-5 cells assessed as cell growth inhibition at 10 uM incubated for 48 hrs by SRB assay relative to control; summary of the method: as §1
UACC-257 = assay: Antiproliferative activity against human UACC-257 cells assessed as cell growth inhibition at 10 uM incubated for 48 hrs by SRB assay relative to control; summary of the method: as §2
UACC-62 = assay: Antiproliferative activity against human UACC-62 cells assessed as cell growth inhibition at 10 uM incubated for 48 hrs by SRB assay relative to control; summary of the method: as §2
IGROV-1 = assay: Antiproliferative activity against human IGROV-1 cells assessed as cell growth inhibition at 10 uM incubated for 48 hrs by SRB assay relative to control
NCI/ADR-RES = assay: Antiproliferative activity against human NCI-ADR-RES cells assessed as cell growth inhibition at 10 uM incubated for 48 hrs by SRB assay relative to control
SK-OV-3 = assay: Antiproliferative activity against human SK-OV-3 cells assessed as cell growth inhibition at 10 uM incubated for 48 hrs by SRB assay relative to control; summary of the method: as §1
CAKI-1 = assay: Antiproliferative activity against human CAKI-1 cells assessed as cell growth inhibition at 10 uM incubated for 48 hrs by SRB assay relative to control
RXF 393 = assay: Antiproliferative activity against human RXF 393 cells assessed as cell growth inhibition at 10 uM incubated for 48 hrs by SRB assay relative to control; summary of the method: as §1
DU-145 = assay: Antiproliferative activity against human DU-145 cells assessed as cell growth inhibition at 10 uM incubated for 48 hrs by SRB assay relative to control
MCF7 = assay: Antiproliferative activity against human MCF7 cells assessed as cell growth inhibition at 10 uM incubated for 48 hrs by SRB assay relative to control
Hs-578T = assay: Antiproliferative activity against human Hs-578T cells assessed as cell growth inhibition at 10 uM incubated for 48 hrs by SRB assay relative to control; summary of the method: as §1
BT-549 = assay: Antiproliferative activity against human BT-549 cells assessed as cell growth inhibition at 10 uM incubated for 48 hrs by SRB assay relative to control
T47D = assay: Antiproliferative activity against human T47D cells assessed as cell growth inhibition at 10 uM incubated for 48 hrs by SRB assay relative to control; summary of the method: as §2
MDA-MB-468 = assay: Antiproliferative activity against human MDA-MB-468 cells assessed as cell growth inhibition at 10 uM incubated for 48 hrs by SRB assay relative to control
HOP-62 = assay: Antiproliferative activity against human HOP-62 cells assessed as cell growth inhibition at 10 uM incubated for 48 hrs by SRB assay relative to control
EKVX = assay: Antiproliferative activity against human EKVX cells assessed as cell growth inhibition at 10 uM incubated for 48 hrs by SRB assay relative to control
K562 = assay: Antiproliferative activity against human K562 cells assessed as cell growth inhibition at 10 uM incubated for 48 hrs by SRB assay relative to control
CCRF-CEM = assay: Antiproliferative activity against human CCRF-CEM cells assessed as cell growth inhibition at 10 uM incubated for 48 hrs by SRB assay relative to control; summary of the method: as §1

Row | Structure (SMILES) | inhibition of growth at 10 µM (OVCAR-5) [%] | inhibition of growth at 10 µM (NCI-H322M) [%] | inhibition of growth at 10 µM (NCI-H460) [%] | inhibition of growth at 10 µM (COLO 205) [%] | inhibition of growth at 10 µM (SW-620) [%] | inhibition of growth at 10 µM (M14) [%] | inhibition of growth at 10 µM (SK-MEL-2) [%] | inhibition of growth at 10 µM (SK-MEL-5) [%] | inhibition of growth at 10 µM (UACC-257) [%] | inhibition of growth at 10 µM (UACC-62) [%] | inhibition of growth at 10 µM (IGROV-1) [%] | inhibition of growth at 10 µM (NCI/ADR-RES) [%] | inhibition of growth at 10 µM (SK-OV-3) [%] | inhibition of growth at 10 µM (CAKI-1) [%] | inhibition of growth at 10 µM (RXF 393) [%] | inhibition of growth at 10 µM (DU-145) [%] | inhibition of growth at 10 µM (MCF7) [%] | inhibition of growth at 10 µM (Hs-578T) [%] | inhibition of growth at 10 µM (BT-549) [%] | inhibition of growth at 10 µM (T47D) [%] | further results
1 | Cc1nc2c(cnn2-c2ccccc2)c(=O)n1-c1ccc(N)cc1 | < 15 | < 15 | 16.8 | < 15 | < 15 | < 15 | 17.8 | 66.8 | 34.3 | 34.5 | 15 | < 15 | < 15 | 31.7 | < 15 | 17.3 | 37.6 | 21.4 | 31.2 | 64.9 | inhibition of growth at 10 µM (MDA-MB-468): 62.4%; inhibition of growth at 10 µM (HOP-62): 16.2%; inhibition of growth at 10 µM (EKVX): 63.3%; inhibition of growth at 10 µM (K562): 52.1%; inhibition of growth at 10 µM (CCRF-CEM): 21%
2 | CC(=O)Nc1ccc(-n2c(C)nc3c(cnn3-c3ccccc3)c2=O)cc1 | < 15 | < 15 | < 15 | < 15 | < 15 | < 15 | 24.3 | 77.4 | 41.7 | 38.3 | < 15 | < 15 | < 15 | 31.1 | < 15 | 17.8 | 44.4 | < 15 | 48 | < 15 | inhibition of growth at 10 µM (MDA-MB-468): < 15%; inhibition of growth at 10 µM (HOP-62): < 15%; inhibition of growth at 10 µM (EKVX): 66.8%; inhibition of growth at 10 µM (K562): 55.4%; inhibition of growth at 10 µM (CCRF-CEM): 30.8%
3 | Cc1nc2c(cnn2-c2ccccc2)c(=O)n1-c1ccc(N2C(=O)C=CC2=O)cc1 | < 15 | < 15 | < 15 | < 15 | < 15 | < 15 | < 15 | < 15 | < 15 | < 15 | < 15 | < 15 | < 15 | < 15 | < 15 | < 15 | < 15 | < 15 | < 15 | < 15 | inhibition of growth at 10 µM (MDA-MB-468): 18.6%; inhibition of growth at 10 µM (HOP-62): < 15%; inhibition of growth at 10 µM (EKVX): < 15%; inhibition of growth at 10 µM (K562): < 15%; inhibition of growth at 10 µM (CCRF-CEM): 32.2%
4 | Cc1nc2c(cnn2-c2ccccc2)c(=O)n1-c1ccc(NC(=O)c2ccc([N+](=O)[O-])cc2)cc1 | < 15 | 17.2 | 26.4 | 25.9 | < 15 | 24.6 | 29.3 | 82.4 | 50.8 | 39.6 | 31.1 | 47.2 | < 15 | 31.5 | 26.4 | 21 | 56.7 | 23.1 | 48.8 | 66.5 | inhibition of growth at 10 µM (MDA-MB-468): 68.6%; inhibition of growth at 10 µM (HOP-62): < 15%; inhibition of growth at 10 µM (EKVX): 69.3%; inhibition of growth at 10 µM (K562): 68.8%; inhibition of growth at 10 µM (CCRF-CEM): 52.5%
5 | Cc1nc2c(cnn2-c2ccccc2)c(=O)n1-c1ccc(/N=C2\C(=O)Nc3ccccc32)cc1 | < 15 | < 15 | < 15 | < 15 | < 15 | 18.8 | < 15 | 42.9 | 29.3 | 36.2 | 34.7 | < 15 | 19.6 | 31.7 | 29 | < 15 | 33.7 | 17.6 | 22.1 | 38.3 | inhibition of growth at 10 µM (MDA-MB-468): 51.4%; inhibition of growth at 10 µM (HOP-62): < 15%; inhibition of growth at 10 µM (EKVX): 52.1%; inhibition of growth at 10 µM (K562): 34.4%; inhibition of growth at 10 µM (CCRF-CEM): 37.8%
6 | Cc1nc2c(cnn2-c2ccccc2)c(=O)n1-c1ccc(N2C(=O)c3ccccc3C2=O)cc1 | < 15 | < 15 | < 15 | < 15 | < 15 | < 15 | < 15 | < 15 | < 15 | < 15 | < 15 | < 15 | < 15 | < 15 | < 15 | < 15 | < 15 | < 15 | < 15 | < 15 | inhibition of growth at 10 µM (MDA-MB-468): < 15%; inhibition of growth at 10 µM (HOP-62): < 15%; inhibition of growth at 10 µM (EKVX): < 15%; inhibition of growth at 10 µM (K562): < 15%; inhibition of growth at 10 µM (CCRF-CEM): < 15%
7 | Cc1nc2c(cnn2-c2ccccc2)c(=O)n1-c1ccc(NC(=O)c2ccco2)cc1 | < 15 | < 15 | < 15 | < 15 | < 15 | < 15 | < 15 | 23.1 | < 15 | 16.6 | < 15 | < 15 | < 15 | < 15 | < 15 | < 15 | 23.4 | < 15 | < 15 | 34 | inhibition of growth at 10 µM (MDA-MB-468): 37.3%; inhibition of growth at 10 µM (HOP-62): < 15%; inhibition of growth at 10 µM (EKVX): 26.9%; inhibition of growth at 10 µM (K562): 30.1%; inhibition of growth at 10 µM (CCRF-CEM): 23.6%
